ATG4B inh: ATG4B (human) cysteine protease inhibition. Q9Y4P1. ATG4B cleavage of LC3-PLA2, NBD-HPC fluorescence, 1 h. inhibition, % at 8.33 µM. hit rate 0.51% among 340,000; in the data active means inhibition above about 40%
Target sequence (Q9Y4P1 whole entry, looked up): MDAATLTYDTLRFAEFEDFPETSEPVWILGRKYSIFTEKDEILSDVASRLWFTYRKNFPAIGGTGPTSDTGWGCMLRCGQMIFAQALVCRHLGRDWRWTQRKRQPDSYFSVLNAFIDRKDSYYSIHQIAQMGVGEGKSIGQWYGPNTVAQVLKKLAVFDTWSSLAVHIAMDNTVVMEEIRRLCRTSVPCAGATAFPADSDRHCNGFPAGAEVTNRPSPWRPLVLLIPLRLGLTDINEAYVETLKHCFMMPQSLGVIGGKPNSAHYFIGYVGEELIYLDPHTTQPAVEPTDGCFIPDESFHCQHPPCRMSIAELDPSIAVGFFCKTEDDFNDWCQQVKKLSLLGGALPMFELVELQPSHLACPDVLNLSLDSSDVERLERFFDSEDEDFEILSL
CAL PDZ FP-1: CAL PDZ (human) peptide binding inhibition. Q9HD26. hit rate 0.92% among 300,000. AID 602252. inhibition, % at 24.9 µM. purified CAL PDZ, TMR-peptide fluorescence polarization, 1 h;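 active means mean inhibition of at least 30% with at least half of replicates also reaching 30%; inconclusive means no clear call, values can overlap the other calls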
SR-BI DiI-HDL act: SR-BI HDL lipid transfer activation. activation, % at 12.5 µM. hit rate 0.096% among 320,000. CHO ldlA[mSR-BI] cells, DiI-HDL uptake fluorescence, 3 h; 100 = double the neutral-control signal;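 active means mean replicate activation of at least 60% and every replicate at or above 60%; inconclusive means mean or all-replicate condition met, but not both; inactive means mean below 60% and not all replicates reaching 60%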
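Assay system: LDL receptor-deficient CHO ldlA cells overexpressing murine SR-BI / Medium: BSA-supplemented, HEPES-buffered Ham's F12, pH 7.4 / Probe or stimulus: DiI-labelled HDL at 10 µg/mL final / Timing: compound with DiI-HDL co-incubation, 3 h at 37 °C / Technique: bottom-read cell fluorescence after medium removal, ex 550/em 595 nm / Measure: HDL uptake via cellular fluorescence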
SR-BI DiI inh: mouse SR-BI HDL lipid transfer inhibition. Q61009. ldlA[mSR-BI] CHO cells, DiI-HDL uptake fluorescence, 3 h. inhibition, % at 12.5 µM. hit rate 0.96% among 320,000. AID 488896;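 active means mean replicate inhibition of at least 70% and a set share of replicates each scoring 70 or more; inconclusive means meets just one of the two criteria; inactive means fails both criteria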
CAL PDZ FP-2: human CAL PDZ-peptide interaction inhibition | Q9HD26 | purified CAL PDZ, TMR-peptide fluorescence polarization, 1 h | inhibition, % at 20 µM | hit rate 0.02% among 330,000;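 active means highest replicate inhibition of at least 40%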
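Test system: tagged CAL PDZ domain / Buffer or medium: sodium phosphate/NaCl buffer pH 7.4 with TCEP, IgG, Thesit / Reagent: TMR-labelled reporter peptide T*-PRC34 bound in PDZ groove / Compound dosing: single point, 20 µM / Schedule: 1 h incubation at room temperature before polarization reading / Technique: fluorescence polarization (mP) / Benchmarks: unlabelled peptide, DMSO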
A number is an active result; – = inactive; ? = inconclusive; · = not tested or not shown. Only some compounds are listed: those with a hit (about 2.3% of all), similar ones and a draw of the others.

SMILES	ATG4B inh	CAL PDZ FP-1	SR-BI DiI-HDL act	SR-BI DiI inh	CAL PDZ FP-2
COc1ccc(C(=O)C2CCN(C(=O)c3ccc(OC)cc3)CC2)cc1	–	74	–	–	–
O=C(O)COc1ccccc1/C=N/NC(=O)c1cc(-c2ccccc2)nc2ccccc12	–	–	·	·	–
CCOc1ccc(N2C(=O)C(C)CNC2=S)cc1 (stereo not given)	–	–	–	–	–
COc1ccc(CNC(=O)C2CCN(S(=O)(=O)c3cccc4nsnc34)CC2)cc1	–	37	–	–	–
COc1cccc(CN2CC(C(=O)NCCC3=CCCCC3)CCC2=O)c1 (stereo not given)	–	–	–	–	–
CNC(=O)COc1coc(CN2CCN(c3ccccc3OC)CC2)cc1=O	–	–	–	–	–
Cc1ccc(S(=O)(=O)N2[C@@H](c3ccc(Cl)cc3)C(C(=O)O)=CC[C@H]2c2cccs2)cc1	–	–	–	–	–
COc1ccccc1NC(=O)NNC(=O)c1cc2ccccc2cc1O	–	–	–	93.7	–
CC1=CC(=C(C#N)c2nc3ccccc3s2)C=C(C)N1CC1CCCO1 (stereo not given)	–	–	–	88	–
COC(=O)CC(c1ccccc1F)N1Cc2ccccc2C1=O (stereo not given)	–	–	–	–	–
CCCCCC(=O)Nc1cc(S(=O)(=O)O)cc2cc(S(=O)(=O)O)cc(O)c12	43.0	–	–	–	–
Nc1cc(C(=O)OCC(=O)NNC(=O)c2ccccc2)ccc1Cl	–	–	–	–	–
CCCCNC(=O)Nc1ccccc1CC	–	69	–	–	–
O=C(Nc1ccccc1Br)C1CCN(S(=O)(=O)c2cccs2)CC1	–	–	–	–	–
CCOP(=O)(/C(C#N)=C(/O)c1ccccc1)c1ccccc1 (stereo not given)	–	123	–	–	–
COc1ccccc1-n1cc(-c2ccc([N+](=O)[O-])cc2)[nH]c1=S	–	63	–	–	–
CCOC(=O)N1CCN(S(=O)(=O)c2ccc(C(=O)NNc3nc4cc(C)cc(C)c4s3)cc2)CC1	–	–	–	121	–
O=C(N[C@@H]1CCC(=O)N(CC[C@H](Sc2ccccc2)c2ccccc2)CC1)OCc1ccccc1	–	–	–	–	–
COc1cccc(CNCCSc2nnnn2C)c1	–	–	60.4	–	·
COc1ccc2c(C)cc3nncn3c2c1	–	–	–	–	–
Cc1nccn1-c1ccc(C=O)cc1	–	121	–	–	–
CCc1nnc(NC(=O)CC(C)c2ccccc2)s1 (stereo not given)	–	–	–	–	–
O=C(CCSc1nc2ccccc2s1)N/N=C/c1c(O)ccc2ccccc12	–	–	–	105.0	–
COCCCNC(=S)N(CCCO)Cc1cc2cc3c(cc2[nH]c1=O)OCO3	–	–	–	–	–
CC(=O)Nc1ccc(NC(=O)C(C)OC(=O)CCC2CCCC2)cc1 (stereo not given)	–	–	–	–	–
SMILES	ATG4B inh	CAL PDZ FP-1	SR-BI DiI-HDL act	SR-BI DiI inh	CAL PDZ FP-2
CCCCCN1CSC(=S)N(Cc2ccccc2)C1	–	46	–	–	–
CCC(C(=O)OCn1nnc2ccccc2c1=O)c1ccccc1 (stereo not given)	–	54	–	–	–
C#CCOc1ccc(Cl)cc1/C=N/O	–	–	–	–	–
Brc1cccc(CNCC2CCCO2)c1 (stereo not given)	–	–	–	–	54
Cc1nc(COc2ccc(C(=O)NCc3ccccc3CN3CCCCC3)cc2)cs1	–	–	–	–	–
Oc1[nH]c2ccccc2c1N=Nc1nncc2ccccc12	–	51.8	–	–	–
Nc1[nH]c(=O)[nH]c(=O)c1N=Cc1ccccc1	–	–	–	–	–
O=C(Nc1ccc(N2CCN(C(=O)c3ccco3)CC2)c(Cl)c1)c1cc2ccccc2o1	–	–	–	82	–
CC(C)c1ccc(N(CC(=O)N2CCOCC2)S(C)(=O)=O)cc1	–	86	–	–	–
CCN(CC(=O)Nc1ccc(NC(C)=O)cc1)C(=O)/C=C/c1ccc([N+](=O)[O-])cc1	–	–	–	–	–
Cc1ccccc1OCC(=O)NC(=S)Nc1ccc(N2CCOCC2)c(Cl)c1	–	–	867.0	–	–
O=C(COc1ccc(Br)cc1F)Nc1nnc(C2CC2)s1	–	–	–	–	–
O=C1Nc2ccc(Br)cc2/C1=N\N=C\C1=C(N2CCOCC2)C(=C/c2ccccc2)/CC1	–	–	–	100	–
Cc1ncc(CO)c(/C=N/NC(=O)c2cc(Br)ccc2O)c1O	–	·	–	116.5	–

From PubChem BioAssay
